In PMC9087257 (The Journal of International Medical Research, 2022):

Columns and labels:
[1] = test system: NCI-H460 cells; test: Wound healing assay; assay type: cell-based; settings: 75 nM, 150 nM and 300 nM, 48 h
[2] = test system: N-cadherin; test: Western blotting, N-cadherin level; assay type: cell-based; settings: NCI-H460 cells, 48 h, Western blot
Procedure, shortened: (§1)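 Western blot: NCI-H460 cells treated 48 h with three test-compound concentrations; 5 × 10^6 cells lysed in RIPA, run on SDS-PAGE and transferred to PVDF. Membranes blocked in 5% defatted milk. Anti-E-cadherin or anti-N-cadherin (1:10000) at 4°C for 12 h; anti-GAPDH (1:50000) 2 h at 25°C as internal control. ECL detection; bands quantified against the control group; mean ± SEM.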

[3] = MTT cytotoxicity against normal cells BEAS2B; assay type: cell-based; settings: human, BEAS2B cells (normal human epithelium cells)
Procedure, shortened: (§2)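 MTT viability: cells grown in RPMI-1640 with 10% FBS and penicillin-streptomycin, seeded in 24-well plates and held 24 h at 37°C, 5% CO2. Test compound added over a range of concentrations: 48 h for the cancer-line panel; three treatment durations for NCI-H460, NCI-H3122, HCC-44 and BEAS2B. MTT added for 2 h at 37°C, formazan dissolved in DMSO with 30 min shaking, absorbance read. Mean ± SEM.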

[4] = test system: E-cadherin; test: Western blotting, E-cadherin level; assay type: cell-based; settings: NCI-H460 cells, 48 h, Western blot
Procedure, shortened: as §1

[5] = biological target: TRKA (Homo sapiens, UniProt P04629); test: ELISA kinase assay, TRKA; assay type: biochemical
Procedure, shortened: (§3)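 Tyrosine kinase ELISA: ATP in kinase reaction buffer, then test compound diluted in DMSO (DMSO as negative control). Reaction started by adding purified kinase and incubated 1 h at 37°C. Plate washed three times with 1 mM PBS (pH 7.5), then HRP-conjugated goat anti-mouse IgG added for 30 min at 37°C. Washed again and read by spectrophotometer.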

[6] = test system: TE-11, SK-BR-3, HO-8910, QGY-7701, SHG-44, HCC-44, COLO-320, SH-SY5Y and SW579 cells; test: MTT cell viability, panel of nine cancer cell lines; assay type: cell-based; settings: 48 h
[7] = biological target: FGFR1 (Homo sapiens, UniProt P11362); test: ELISA kinase assay, FGFR1; assay type: biochemical
Procedure, shortened: as §3

[8] = biological target: ALK (Homo sapiens, UniProt Q9UM73); test: ELISA kinase assay, ALK; assay type: biochemical
Procedure, shortened: as §3

[9] = test system: NCI-H3122 cells; test: MTT cell viability assay, NCI-H3122; assay type: cell-based; settings: Homo sapiens, NCI-H3122, read-out: IC50 against NCI-H3122 cells
Procedure, shortened: as §2

[10] = test system: NCI-H460 cells; test: Transwell migration assay; assay type: cell-based; settings: 48 h
Procedure, shortened: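 Transwell migration with NCI-H460 cells, at three test-compound concentrations. Cells seeded in the upper chamber in serum-free RPMI-1640; lower chamber held RPMI-1640 with 10% FBS. After 48 h at 37°C, 5% CO2, cells were fixed and haematoxylin-stained, and migrated cells were counted.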

[11] = biological target: EGFR (Homo sapiens, UniProt P00533); test: ELISA kinase assay, EGFR; assay type: biochemical
Procedure, shortened: as §3

[12] = test system: NCI-H460 xenograft; test: NCI-H460 xenograft study; assay type: in vivo, BALB/c nude mice
Procedure, shortened: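 BALB/c nude mice (4 weeks, 18–21 g) carried NCI-H460 xenografts and were housed at 26–28°C on a 13 h/11 h light cycle. At tumour volume 100 mm3, mice were randomised, 5 per group, to water vehicle or 50 mg/kg test compound intragastrically every 3 days for 16 days. Tumours were then excised and weighed; heart, liver, spleen, lung and kidney taken for H&E.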

[13] = test system: HCC-44 cells; test: MTT cell viability assay, HCC-44; assay type: cell-based; settings: for antiproliferative efficacy against HCC-44 cells: 48 h, MTT
Procedure, shortened: as §2

[14] = test system: NCI-H460 cells; test: MTT cell viability assay, NCI-H460; assay type: cell-based; settings: Homo sapiens, NCI-H460, read-out: IC50 against NCI-H460 cells
Procedure, shortened: as §2

[15] = biological target: c-Met kinase (Homo sapiens, UniProt P08581); test: ELISA kinase assay, c-Met; assay type: biochemical
[16] = biological target: PDGFRα (Homo sapiens, UniProt P16234); test: ELISA kinase assay, PDGFRα; assay type: biochemical
Procedure, shortened: as §3

Sequence of PDGFRα (P16234 24-1089): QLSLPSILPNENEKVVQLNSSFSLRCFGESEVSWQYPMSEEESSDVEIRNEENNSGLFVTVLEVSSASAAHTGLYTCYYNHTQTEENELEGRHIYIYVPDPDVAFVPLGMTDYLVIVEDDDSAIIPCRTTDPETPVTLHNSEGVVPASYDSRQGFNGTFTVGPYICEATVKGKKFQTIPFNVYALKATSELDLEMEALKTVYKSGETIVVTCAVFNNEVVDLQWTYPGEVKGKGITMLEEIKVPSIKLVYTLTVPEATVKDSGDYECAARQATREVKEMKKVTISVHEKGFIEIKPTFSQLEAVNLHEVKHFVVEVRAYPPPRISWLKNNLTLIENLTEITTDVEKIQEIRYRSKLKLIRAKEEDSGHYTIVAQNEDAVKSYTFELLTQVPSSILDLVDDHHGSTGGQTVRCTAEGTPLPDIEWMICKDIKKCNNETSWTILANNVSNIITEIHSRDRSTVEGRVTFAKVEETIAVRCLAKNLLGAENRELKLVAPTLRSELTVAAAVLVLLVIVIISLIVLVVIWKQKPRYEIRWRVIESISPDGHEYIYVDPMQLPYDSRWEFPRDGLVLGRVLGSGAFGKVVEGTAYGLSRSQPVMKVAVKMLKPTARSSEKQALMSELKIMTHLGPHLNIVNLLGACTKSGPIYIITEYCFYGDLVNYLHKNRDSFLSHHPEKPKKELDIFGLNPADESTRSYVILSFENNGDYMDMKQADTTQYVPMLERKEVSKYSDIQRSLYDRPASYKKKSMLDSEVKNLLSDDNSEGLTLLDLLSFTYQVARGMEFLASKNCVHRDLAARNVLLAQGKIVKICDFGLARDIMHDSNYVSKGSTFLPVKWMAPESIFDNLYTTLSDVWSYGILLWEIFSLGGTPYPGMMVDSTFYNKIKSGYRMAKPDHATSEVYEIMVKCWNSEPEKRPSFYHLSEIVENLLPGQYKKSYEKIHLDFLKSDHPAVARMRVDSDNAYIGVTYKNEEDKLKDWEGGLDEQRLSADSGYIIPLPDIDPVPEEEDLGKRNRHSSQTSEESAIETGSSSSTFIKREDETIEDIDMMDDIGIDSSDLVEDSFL
Sequence of FGFR1 (P11362 22-822): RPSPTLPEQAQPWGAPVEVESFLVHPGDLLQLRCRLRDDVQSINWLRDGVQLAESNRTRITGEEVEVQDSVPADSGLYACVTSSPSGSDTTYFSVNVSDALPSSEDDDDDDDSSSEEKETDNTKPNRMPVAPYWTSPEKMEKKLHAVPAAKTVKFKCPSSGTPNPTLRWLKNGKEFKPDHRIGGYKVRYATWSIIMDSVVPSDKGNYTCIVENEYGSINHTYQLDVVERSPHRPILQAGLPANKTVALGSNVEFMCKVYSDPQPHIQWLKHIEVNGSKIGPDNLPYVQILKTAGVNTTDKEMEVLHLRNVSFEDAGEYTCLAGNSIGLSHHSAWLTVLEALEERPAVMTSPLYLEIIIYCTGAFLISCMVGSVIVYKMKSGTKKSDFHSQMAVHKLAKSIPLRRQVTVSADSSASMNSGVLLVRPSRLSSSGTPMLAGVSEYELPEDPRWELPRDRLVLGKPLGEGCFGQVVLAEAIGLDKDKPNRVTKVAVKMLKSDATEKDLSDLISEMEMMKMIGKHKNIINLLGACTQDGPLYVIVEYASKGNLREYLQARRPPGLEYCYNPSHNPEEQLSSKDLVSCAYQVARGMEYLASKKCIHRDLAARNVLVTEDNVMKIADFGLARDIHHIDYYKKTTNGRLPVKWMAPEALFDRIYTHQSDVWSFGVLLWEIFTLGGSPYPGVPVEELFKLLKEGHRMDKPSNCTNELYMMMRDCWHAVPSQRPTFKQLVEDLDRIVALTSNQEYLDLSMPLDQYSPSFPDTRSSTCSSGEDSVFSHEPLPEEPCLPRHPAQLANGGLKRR
Sequence of EGFR (P00533 25-1210): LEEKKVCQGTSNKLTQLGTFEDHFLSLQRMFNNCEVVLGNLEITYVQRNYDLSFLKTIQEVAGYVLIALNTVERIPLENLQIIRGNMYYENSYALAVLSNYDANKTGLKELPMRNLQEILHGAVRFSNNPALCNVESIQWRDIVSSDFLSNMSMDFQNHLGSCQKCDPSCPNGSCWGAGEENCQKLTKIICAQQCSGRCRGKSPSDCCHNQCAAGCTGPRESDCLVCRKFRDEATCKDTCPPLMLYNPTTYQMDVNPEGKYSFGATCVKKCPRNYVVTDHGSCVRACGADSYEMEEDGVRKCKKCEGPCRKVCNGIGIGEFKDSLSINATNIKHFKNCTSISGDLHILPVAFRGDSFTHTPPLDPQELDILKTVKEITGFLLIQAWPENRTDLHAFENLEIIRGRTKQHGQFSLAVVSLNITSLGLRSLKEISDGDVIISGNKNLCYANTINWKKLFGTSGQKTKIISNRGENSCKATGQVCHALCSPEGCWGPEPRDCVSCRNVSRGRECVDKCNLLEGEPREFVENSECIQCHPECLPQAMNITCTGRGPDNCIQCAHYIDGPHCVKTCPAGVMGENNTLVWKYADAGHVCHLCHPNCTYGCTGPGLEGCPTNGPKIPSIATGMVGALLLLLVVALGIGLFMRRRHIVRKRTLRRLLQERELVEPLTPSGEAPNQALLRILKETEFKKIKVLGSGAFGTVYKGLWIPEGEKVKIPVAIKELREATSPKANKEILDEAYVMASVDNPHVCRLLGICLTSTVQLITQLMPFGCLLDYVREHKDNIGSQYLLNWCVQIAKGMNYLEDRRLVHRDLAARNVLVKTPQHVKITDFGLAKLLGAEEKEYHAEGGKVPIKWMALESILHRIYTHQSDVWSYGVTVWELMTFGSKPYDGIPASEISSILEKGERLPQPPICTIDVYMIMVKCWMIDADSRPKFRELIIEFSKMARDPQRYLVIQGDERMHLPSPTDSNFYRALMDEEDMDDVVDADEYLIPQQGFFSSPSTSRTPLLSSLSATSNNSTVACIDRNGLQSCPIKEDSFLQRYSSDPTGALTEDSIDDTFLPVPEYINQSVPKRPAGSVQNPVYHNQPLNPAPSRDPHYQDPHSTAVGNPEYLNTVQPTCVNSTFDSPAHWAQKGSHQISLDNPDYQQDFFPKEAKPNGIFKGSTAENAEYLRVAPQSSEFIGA
Sequence of c-Met kinase (P08581 25-1390): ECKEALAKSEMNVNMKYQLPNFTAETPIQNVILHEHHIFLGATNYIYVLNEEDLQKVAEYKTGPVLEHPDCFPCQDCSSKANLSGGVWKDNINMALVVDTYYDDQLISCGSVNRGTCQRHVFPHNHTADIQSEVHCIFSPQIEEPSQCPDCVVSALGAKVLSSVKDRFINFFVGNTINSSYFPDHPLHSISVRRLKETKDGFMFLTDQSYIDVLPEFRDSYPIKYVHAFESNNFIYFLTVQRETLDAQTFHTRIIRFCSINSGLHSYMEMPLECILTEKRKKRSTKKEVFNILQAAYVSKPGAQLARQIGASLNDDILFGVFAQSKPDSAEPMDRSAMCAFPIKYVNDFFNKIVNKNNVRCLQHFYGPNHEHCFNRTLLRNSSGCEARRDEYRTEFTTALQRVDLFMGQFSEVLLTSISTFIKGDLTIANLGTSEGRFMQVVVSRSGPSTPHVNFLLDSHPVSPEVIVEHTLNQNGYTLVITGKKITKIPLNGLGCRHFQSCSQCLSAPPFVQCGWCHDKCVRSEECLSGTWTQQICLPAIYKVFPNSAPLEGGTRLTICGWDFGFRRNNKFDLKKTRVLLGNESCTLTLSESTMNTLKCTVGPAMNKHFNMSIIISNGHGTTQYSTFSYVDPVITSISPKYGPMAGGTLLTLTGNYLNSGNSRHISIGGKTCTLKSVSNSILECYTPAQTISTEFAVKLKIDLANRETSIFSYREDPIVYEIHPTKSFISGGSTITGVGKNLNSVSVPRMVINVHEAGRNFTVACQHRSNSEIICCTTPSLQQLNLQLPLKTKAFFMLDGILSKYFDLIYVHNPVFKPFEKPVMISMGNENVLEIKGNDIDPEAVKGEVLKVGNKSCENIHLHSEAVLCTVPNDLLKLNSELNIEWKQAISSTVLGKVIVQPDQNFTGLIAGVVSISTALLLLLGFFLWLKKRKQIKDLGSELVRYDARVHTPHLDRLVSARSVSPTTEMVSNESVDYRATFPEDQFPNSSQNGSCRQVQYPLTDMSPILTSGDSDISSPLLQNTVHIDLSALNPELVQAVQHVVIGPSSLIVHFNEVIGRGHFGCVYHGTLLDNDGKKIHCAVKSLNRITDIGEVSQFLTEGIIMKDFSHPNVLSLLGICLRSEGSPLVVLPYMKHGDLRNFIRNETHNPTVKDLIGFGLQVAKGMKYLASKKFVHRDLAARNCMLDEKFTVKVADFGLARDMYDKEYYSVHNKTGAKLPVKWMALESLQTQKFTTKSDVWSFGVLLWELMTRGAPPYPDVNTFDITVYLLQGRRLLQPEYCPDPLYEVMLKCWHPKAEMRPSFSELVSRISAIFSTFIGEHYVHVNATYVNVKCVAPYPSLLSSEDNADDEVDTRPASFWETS

IC50 [5]: > 1500 nM | IC50 [7]: > 1500 nM | IC50 [8]: > 1500 nM | IC50 [9]: 1170 nM | IC50 [11]: > 1500 nM | IC50 ([13]; Homo sapiens, HCC44, read-out: IC50 against HCC-44 cells): 2060 nM | IC50 [14]: 150 nM | IC50 [15]: 27.96 ± 0.14 nM | IC50 [16]: > 1500 nM
SMILES: O=C(/C=C/c1ccc(Br)cc1)c1ccc(OCCCSc2nncs2)cc1 [ZW97, (E)-1-(4-(3-((1,3,4-thiadiazol-2-yl)thio)propoxy)phenyl)-3-(4-bromophenyl)prop-2-en-1-one]
wound healing [1]: inhibited the wound healing in a concentration dependent manner | level of N-cadherin [2]: downregulated | IC50 [3]: > 64000 nM | level of E-cadherin [4]: upregulated | antiproliferative activity in nine cancer cell lines [6]: antiproliferative activity against all nine cancer cell lines | cell migration (transwell) [10]: hindered NCI-H460 cell migration | subcutaneous tumour growth ([12]; 50 mg/kg intragastric for 16 days): suppressed NCI-H460 subcutaneous tumour growth | mouse body weight ([12]; 50 mg/kg intragastric for 16 days, compared with control): did not significantly decrease the mouse body weight | inhibitory rate (tumour weight) ([12]; day 16, 50 mg/kg intragastric once every 3 days, versus vehicle group): 61.58% | antiproliferative efficacy against HCC-44 cells ([13]; 4 μM): approximately 65.7% | antiproliferative efficacy against HCC-44 cells ([13]; 8 μM): ~88.3%
